Results from ChEMBL document CHEMBL4699628, “Bivalent HIV-1 fusion inhibitors based on peptidomimetics” (Bioorg Med Chem, 2020).

Columns and labels:
Type in all cases: cell-based
[1] = Binding affinity to two PBDs of N36 trimer of gp41 in HIV1 NL4-3 infected in human TZM-bl cells assessed as inhibition of viral fusion incubated for 48 hrs by Steady-Glo luciferase assay; conditions: Human immunodeficiency virus 1, NL4-3, TZM-bl
[2] = Cytotoxicity against human TZM-bl cells assessed as reduction in cell viability incubated for 48 hrs by CellTiter 96 aqueous nonradioactive cell proliferation assay
Method in brief: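 TZM-bl cells with serially diluted compounds, no virus, otherwise as in infection assay (48 h culture); viability read by CellTiter 96 non-radioactive cell proliferation assay.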

[3] = tested on: TZM-bl; experiment: Binding affinity to two PBDs of N36 trimer of gp41 in HIV1 NL4-3 infected in human TZM-bl cells assessed as inhibition of viral fusion at 50 uM incubated for 48 hrs by Steady-Glo luciferase assay; conditions: Human immunodeficiency virus 1

| SMILES | IC50 [1] [µM] | CC50 at 48 h [2] [µM] | inhibition [3] [%] |
| --- | --- | --- | --- |
| CC(C)C[C@H](NC(=O)c1ccc(NC(=O)[C@H](Cc2c[nH]c3ccccc23)NC(=O)CCC(=O)NCCOCCOCCOCCOCCOCCOCCOCCNC(=O)CCC(=O)N[C@@H](Cc2c[nH]c3ccccc23)C(=O)Nc2ccc(C(=O)N[C@@H](CC(C)C)C(=O)O)cc2OCCc2c[nH]c3ccccc23)c(OCCc2c[nH]c3ccccc23)c1)C(=O)O | 17 | > 50 | – |
| O=C(O)C[C@H](NC(=O)CCC(=O)NCCOCCOCCOCCOCCOCCOCCOCCOCCOCCNC(=O)CCC(=O)N[C@@H](CC(=O)O)C(=O)Nc1ccc(C(=O)N[C@@H](Cc2c[nH]c3ccccc23)C(=O)O)cc1OCCc1c[nH]c2ccccc12)C(=O)Nc1ccc(C(=O)N[C@@H](Cc2c[nH]c3ccccc23)C(=O)O)cc1OCCc1c[nH]c2ccccc12 | 36.3 | > 50 | – |
| CC(C)C[C@H](NC(=O)c1ccc(NC(=O)[C@@H](N)Cc2c[nH]c3ccccc23)c(OCCc2c[nH]c3ccccc23)c1)C(=O)O | – | > 50 | 1 |
| COc1ccc(C[C@H](N)C(=O)Nc2ccc(C(=O)N[C@@H](Cc3c[nH]c4ccccc34)C(=O)O)cc2OCCc2c[nH]c3ccccc23)cc1 | – | > 50 | 0 |
| CC(C)C[C@H](NC(=O)c1ccc(NC(=O)[C@H](Cc2c[nH]c3ccccc23)NC(=O)CCC(=O)NCCOCCNC(=O)CCC(=O)N[C@@H](Cc2c[nH]c3ccccc23)C(=O)Nc2ccc(C(=O)N[C@@H](CC(C)C)C(=O)O)cc2OCCc2c[nH]c3ccccc23)c(OCCc2c[nH]c3ccccc23)c1)C(=O)O | 23.8 | > 50 | – |
| COc1ccc(C[C@H](NC(=O)CCC(=O)NCCOCCOCCOCCOCCOCCOCCOCCOCCOCCNC(=O)CCC(=O)N[C@@H](Cc2ccc(OC)cc2)C(=O)Nc2ccc(C(=O)N[C@@H](Cc3c[nH]c4ccccc34)C(=O)O)cc2OCCc2c[nH]c3ccccc23)C(=O)Nc2ccc(C(=O)N[C@@H](Cc3c[nH]c4ccccc34)C(=O)O)cc2OCCc2c[nH]c3ccccc23)cc1 | 10.2 | > 50 | – |
| CC(C)C[C@H](NC(=O)c1ccc(NC(=O)[C@H](Cc2c[nH]c3ccccc23)NC(=O)CCC(=O)NCCOCCOCCOCCOCCOCCOCCOCCOCCOCCNC(=O)CCC(=O)O)c(OCCc2c[nH]c3ccccc23)c1)C(=O)O | – | > 50 | 7 |
| CC(C)C[C@H](NC(=O)c1ccc(NC(=O)[C@H](Cc2c[nH]c3ccccc23)NC(=O)CCC(=O)NCCOCCOCCOCCOCCOCCNC(=O)CCC(=O)N[C@@H](Cc2c[nH]c3ccccc23)C(=O)Nc2ccc(C(=O)N[C@@H](CC(C)C)C(=O)O)cc2OCCc2c[nH]c3ccccc23)c(OCCc2c[nH]c3ccccc23)c1)C(=O)O | 17.3 | > 50 | – |
| CC(C)C[C@H](NC(=O)c1ccc(NC(=O)[C@H](Cc2c[nH]c3ccccc23)NC(=O)CCC(=O)NCCOCCOCCOCCOCCOCCOCCOCCOCCOCCNC(=O)CCC(=O)N[C@@H](Cc2c[nH]c3ccccc23)C(=O)Nc2ccc(C(=O)N[C@@H](CC(C)C)C(=O)O)cc2OCCc2c[nH]c3ccccc23)c(OCCc2c[nH]c3ccccc23)c1)C(=O)O | 1.7 | > 50 | – |
| CC(C)C[C@H](NC(=O)c1ccc(NC(=O)[C@H](Cc2c[nH]c3ccccc23)NC(=O)CCC(=O)NCCOCCOCCOCCOCCOCCOCCOCCOCCOCCOCCOCCNC(=O)CCC(=O)N[C@@H](Cc2c[nH]c3ccccc23)C(=O)Nc2ccc(C(=O)N[C@@H](CC(C)C)C(=O)O)cc2OCCc2c[nH]c3ccccc23)c(OCCc2c[nH]c3ccccc23)c1)C(=O)O | 15 | > 50 | – |
| N[C@@H](CC(=O)O)C(=O)Nc1ccc(C(=O)N[C@@H](Cc2c[nH]c3ccccc23)C(=O)O)cc1OCCc1c[nH]c2ccccc12 | 1.6 | > 50 | – |
| Cc1cn([C@H]2C[C@H](N=[N+]=[N-])[C@@H](CO)O2)c(=O)[nH]c1=O [ZIDOVUDINE] | 0.118 | > 100 | – |
| CC(C)C[C@H](NC(=O)c1ccc(NC(=O)[C@H](Cc2c[nH]c3ccccc23)NC(=O)CCC(=O)NCCOCCOCCOCCNC(=O)CCC(=O)N[C@@H](Cc2c[nH]c3ccccc23)C(=O)Nc2ccc(C(=O)N[C@@H](CC(C)C)C(=O)O)cc2OCCc2c[nH]c3ccccc23)c(OCCc2c[nH]c3ccccc23)c1)C(=O)O | 22.8 | > 50 | – |
